APJ antagonist: blocks the human apelin receptor APJ; inhibition, % at 20 µM; CHO-K1 APJ beta-arrestin complementation, luminescence; P35414; AID 2521; 330,000 tested, 0.32% active;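 active = inhibition above about 40% at 20 µM, limit read from the data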;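 note: cells challenged with 10 nM apelin-13 agonist together with compound; plate controls were apelin-13 plus DMSO wells for no effect and DMSO wells lacking apelin-13 for full effect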
EBI2 block: EBI2 (human) antagonism; inhibition, % at 5 µM; 360,000 tested, 0.81% active; EBI2 beta-arrestin recruitment, luminescence, 7a,25-OHC stimulated; in the data active = inhibition above about 38%;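 note: enzyme fragment complementation signal reports receptor beta-arrestin coupling in cells; 0% = agonist plus DMSO wells and 100% = wells without agonist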
Target sequence (P32249 whole entry, looked up, the tested form may be a part): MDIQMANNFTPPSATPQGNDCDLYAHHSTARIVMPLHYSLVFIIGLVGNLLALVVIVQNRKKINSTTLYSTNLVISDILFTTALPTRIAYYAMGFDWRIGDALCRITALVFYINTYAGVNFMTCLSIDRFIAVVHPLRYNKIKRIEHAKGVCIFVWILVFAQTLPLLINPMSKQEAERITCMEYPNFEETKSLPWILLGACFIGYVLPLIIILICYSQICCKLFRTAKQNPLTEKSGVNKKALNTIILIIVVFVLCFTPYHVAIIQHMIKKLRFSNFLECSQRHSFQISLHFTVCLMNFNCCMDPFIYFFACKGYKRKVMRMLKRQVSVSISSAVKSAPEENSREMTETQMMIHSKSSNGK
CXCR6 inh: inhibitors of human CXCR6 receptor; CHO-K1 PathHunter CXCR6 beta-arrestin, luminescence; inhibition, % at 20 µM; 360,000 tested, 0.36% active; AID 602244; in the data active = inhibition above about 34%, passing the limit was not always enough;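 note: antagonist mode with CXCL16 agonist at 10 nM final; 0% = 10 nM CXCL16 with DMSO and 100% = unstimulated wells without agonist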
Target sequence (O00574 whole entry, looked up): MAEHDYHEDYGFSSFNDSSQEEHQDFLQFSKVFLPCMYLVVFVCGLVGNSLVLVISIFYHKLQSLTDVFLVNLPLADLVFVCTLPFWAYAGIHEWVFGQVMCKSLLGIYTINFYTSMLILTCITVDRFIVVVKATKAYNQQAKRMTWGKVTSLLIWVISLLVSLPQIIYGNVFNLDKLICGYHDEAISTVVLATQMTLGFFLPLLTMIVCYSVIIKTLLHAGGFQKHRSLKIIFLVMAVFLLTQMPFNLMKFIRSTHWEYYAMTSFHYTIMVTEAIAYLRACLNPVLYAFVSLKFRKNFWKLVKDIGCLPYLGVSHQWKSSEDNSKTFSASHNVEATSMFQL
CCR6 antag: blocks CCL20-driven beta-arrestin recruitment at human CCR6. AID 493098. inhibition, % at 20 µM. 340,000 tested, 0.49% active. P51684. CHO-K1 CCR6 PathHunter beta-arrestin, luminescence, CCL20-stimulated;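 active = compounds whose inhibition of the agonist-driven luminescence signal at 20 µM reaches about 50%, limit read from the data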;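 note: cells stimulated with CCL20 at 14 nM final; plate controls were DMSO with CCL20 for no effect and DMSO without agonist for full effect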
APJ ag: APJ receptor agonism; P35414; CHO-K1 APJ PathHunter beta-arrestin, luminescence; 0% DMSO wells, 100% apelin; activation, % at 20 µM; 330,000 tested, 0.11% active;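 active = activation more than six SD over the plate average, tested at 20 µM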;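 note: 0% = DMSO alone and 100% = apelin-13 at 10 nM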
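Assay system: engineered CHO-K1 APJ arrestin reporter cells; Amount: 1000 CHO-K1 reporter cells seeded per well; Dosing: one dose, 20 µM compound, 1% DMSO; Times: compound stimulation 90 min at 25 °C, detection 60 min; Measured by: luminescent beta-gal fragment complementation, chemiluminescent substrate; Read-out: APJ–arrestin association signal; Controls: DMSO vs Apelin-13 10 nM.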
APJ ag confirm: APJ receptor agonism confirmation | CHO-K1 APJ PathHunter beta-arrestin, luminescence | shares compounds with APJ ag | 310 tested, 10% active | AID 2764 | activation, % at 20 µM;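 active = activation above 40%, taking the highest of four retests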;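 note: plate controls were DMSO wells for no effect and apelin-13 at 10 nM for full effect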
* marks the source's active call; other numbers are inactive results; x = not tested or not shown. An excerpt weighted towards active compounds, which were near 1.5% of everything screened.

SMILES	APJ antagonist	EBI2 block	CXCR6 inh	CCR6 antag	APJ ag	others
CC(C)OCCCNC(=O)c1c(N)n(Cc2cccs2)c2nc3ccccc3nc12	20.8	71.2*	-1.3	-11.2	-5.0
O=C1C(=O)c2ccccc2-c2ccccc21	-2.7	-60.2	21.6	33.7	37.3*	APJ ag confirm=41.6*
COC1CC2C=C(C)C=CC=CC(=O)NC(c3ccccc3)CC=CCCC(O)CC(=O)C2=C1O (centres undefined)	x	-2.7	30.8	x	x
CC1CCN(C(CC(=O)c2ccccc2)C(=O)c2ccccc2)CC1 (centres undefined)	x	15.5	30.4	65.3*	x
CO[C@H]1C=CCCC=CC(=O)O[C@H]([C@H](C)C(=O)CCCC2CC(=O)NC(=O)C2)C(C)=C[C@@H](C)[C@@H]1O	x	-6.9	0.1	x	x
COC(=O)C1=C(c2cccc(OCc3ccccc3)c2)C[C@@H]2CC[C@H]1N2C(=O)NCc1ccccc1OC	-13.7	9.1	14.6	17.7	-3.2
C/C(=N\N1CCCCCC1)c1c(O)n(C2CCCCC2)c(=O)[nH]c1=O	-10.1	4.1	-9.0	21.5	-0.3
O=C(Cn1c(=O)n(CC2CS2)c2ccccc21)N1CCCCCC1 (centres undefined)	8.4	-9.2	-5.4	61.9*	-5.5
O=S(=O)(O)C(=Cc1ccccc1)c1ccccc1 (tested in a mixture with another compound)	x	-1.5	-1.6	-1.3	x
O=c1c2ccccc2[se]n1-c1ccccc1	-3.5	61.7*	-2.7	15.4	-1.2
COc1ccc(CN2Cc3cc(N4CCCCC4)ccc3-n3nncc3C2)cc1	x	-8.4	0.4	x	x
COC(=O)C1=C(c2ccc(-c3ccccc3)c(F)c2)C[C@@H]2CC[C@H]1N2C(=O)N1CCC(C)CC1	13.6	32.6	41.4*	28.3	-3.7
O=C(c1cc(C(=O)NCc2ccccc2)c(=O)n(Cc2ccccc2)c1)c1cc(Br)ccc1O	4.0	21.1	-8.0	27.4	1.4
COc1ccc(S(=O)(=O)N2Cc3cnnn3-c3ccccc3C2C#N)cc1 (centres undefined)	x	-17.5	-2.5	14.5	x
O=C1NC(=O)N(CCc2ccc(F)cc2)C(=O)/C1=C\C=C\c1ccccc1	x	47.9*	-7.4	-23.7	x
CN1C(=O)C(=Cc2ccc(N3CCOCC3)o2)C(=O)N(C)C1=S	42.5*	2.4	3.0	57.4*	-4.7
Cc1nc2cc(F)ccc2n1C1CCN(Cc2nnnn2CCc2ccccc2)CC1	9.6	16.6	1.7	-6.5	-5.8
O=c1[nH]c(O)c(/C=C2/C=CC(c3cc(Cl)ccc3Cl)=N2)c(=O)[nH]1	-58.5	-3.7	-6.4	-5.8	19.2*	APJ ag confirm=30.1
CN1C(=O)CCC2(C)C1=CCC1C2CCC2(C)C1CCC2(C)O (centres undefined)	x	-7.0	-1.3	-6.0	x
CC(=O)OC1CCC2(C)C(CCC3C4CC(N5CC5)C(C(C)=O)C4(C)CC(=O)C32)C1 (centres undefined)	x	-8.8	-2.2	-1.2	x
CCC1CN1P(=O)(c1ccccc1)N1CC1CC (centres undefined)	x	-0.9	1.1	0.2	x
NNCc1ccccc1	x	7.3	-11.4	0.6	x
O=C(N/N=C\C1C(=O)NC(=S)N(c2ccccc2)C1=O)c1ccc(O)cc1 (centres undefined)	-8.7	-9.6	4.5	61.9*	-5.8
C=C(C=O)C[C@@H]1C[C@H](O)C2OC3C[C@]4(C)OC5/C=C\CC6OC7C(CC=CCC6OC5CCCC4OC3CC2O1)OC1CC2OC3CC(=O)OC3C[C@@H](C)C[C@@]2(C)OC1C[C@@H]7C (some centres undefined)	-12.0	x	x	46.7	21.2*	APJ ag confirm=18.6
N#CC(Br)Br	-10.9	-7.6	1.7	-6.7	0.0
SMILES	APJ antagonist	EBI2 block	CXCR6 inh	CCR6 antag	APJ ag	others
Cc1cccc(OCC(=O)N2CCN(Cc3cccnc3)CC2)c1	-16.8	10.7	-4.5	0.6	-1.0
NC(N)=N/N=C/c1ccc(N(c2ccccc2)c2ccccc2)cc1	-20.5	-7.7	-13.0	15.4	40.5*	APJ ag confirm=29.6
C=C1C(=O)OC2CC(C)C3C=CC(=O)C3(C)C(O)C12 (centres undefined)	x	47.0*	28.8	46.6	x
CC12CCCCC1N(O)CN2O (centres undefined)	17.6	3.8	5.2	60.4*	-1.4
Cc1sc(-n2c(C)cc(C=C3C(=O)NC(=O)NC3=O)c2C)c(C#N)c1C	8.6	x	x	0.6	10.8*	APJ ag confirm=21.1
CC1=Nc2ccccc2/C1=C/c1c(O)[nH]c(=O)[nH]c1=O	13.1	-1.3	7.8	-1.8	-2.8
COc1ccc(C(=O)OCC2CN2c2cccc([N+](=O)[O-])c2)cc1 (centres undefined)	x	-2.2	0.3	x	x
CCN1/C(=C/C=C/C2=[N+](CC)c3ccccc3C2(C)C)C(C)(C)c2ccccc21	x	15.9	55.9*	x	x
O=C1C=CC(=O)C=C1	-2.5	-8.7	-4.0	78.9*	-1.4
CCCSc1nc(O)c(CC)c(=O)n1C(C)CC (centres undefined)	12.8	-14.6	-2.8	-7.4	60.3*	APJ ag confirm=62.1*
COC(=O)C1CN(C#N)N(c2ccc(Cl)cc2)C12c1ccccc1-c1ccccc12 (centres undefined)	21.3	53.0*	22.8	32.3	2.1
CN1CCN(C(=O)COc2ccc(Oc3ccccc3)cc2)CC1	-19.0	-4.2	4.6	7.0	-1.2
CCN1C(=O)C(=Cc2ccc(N3CCOCC3)o2)C(=O)N(CC)C1=S	26.9	-11.9	-0.8	14.4	-8.3
O=C1C(=O)c2cccc3cccc1c23	62.6*	56.5*	43.7*	67.2*	-12.7
O=C1NC(=O)C(=Cc2ccc(-c3ccc(Cl)cc3)o2)C(=O)N1	-2.4	20.6	50.1*	71.2*	23.9
ON1C2CCCCC2N(O)C1c1ccccc1F (centres undefined)	24.1	-13.0	23.5	80.3*	-8.1
COCCCNC(=O)c1c(N)n(Cc2ccco2)c2nc3ccccc3nc12	6.0	10.2	5.1	-2.9	0.2
CN1/C(=C\C=C\C2=[N+](C)c3ccc4ccccc4c3C2(C)C)C(C)(C)c2ccccc21	42.6*	x	x	x	-4.9
CN(C)c1ccc(/C=C/C=C2/C(=O)NC(=O)N(c3ccccc3)C2=O)cc1	x	26.7	46.2*	65.8*	x
O=C(c1cccnc1)N1Cc2ccccc2-n2nncc2C1	x	-1.5	4.1	x	x
C=CCN1C(=O)NC(=O)/C(=C/C=C/c2ccccc2)C1=O	x	2.9	-22.8	0.7	x
Cc1cc(=O)oc2cc(OCC(=O)N3CCN(Cc4ccc5c(c4)OCO5)CC3)ccc12	10.6	10.2	-0.4	10.4	-9.2

Screens: PubChem BioAssay, Sanford-Burnham Center for Chemical Genomics
